Data as given in ChEMBL document CHEMBL1914430, “Synthesis of some new 1,3,5-trisubstituted pyrazolines bearing benzene sulfonamide as anticancer and anti-inflammatory agents” (Bioorg Med Chem Lett, 2011).

Key:
Type in all cases: functional
A498 = assay: Anticancer activity against human A498 cells after 48 hrs; conditions: A498, 48 h
Method in brief: (§1)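 NCI Drug Evaluation Branch 60-cell-line screen across leukemia, melanoma, lung, colon, CNS, ovarian, renal, prostate and breast panels. The incubation period is 48 h. Parameters are derived from dose–response data: GI50 is the concentration giving 50% decrease in net growth, TGI is total growth inhibition, and LC50 is net 50% loss of initial cells. Values beyond the tested range are reported as greater or less than the maximum or minimum concentration.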

DU-145 = assay: Anticancer activity against human DU145 cells after 48 hrs; conditions: DU-145, 48 h; method in brief: as §1
SF-295 = assay: Anticancer activity against human SF295 cells after 48 hrs; conditions: SF-295, 48 h
Method in brief: (§2)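 NCI 60-line panel protocol with a 48 h incubation. Per line: GI50 = concentration giving 50% decrease in net cell growth; TGI = total growth inhibition; LC50 = net 50% loss of initial cells. When the level was not reached or was exceeded, the value is given as greater or less than the highest or lowest concentration tested.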

HOP-92 = assay: Anticancer activity against human HOP92 cells after 48 hrs; conditions: HOP-92, 48 h; method in brief: as §1
RPMI-8226 = assay: Anticancer activity against human RPMI8226 cells after 48 hrs; conditions: RPMI-8226, 48 h; method in brief: as §2
OVCAR-4 = assay: Anticancer activity against human OVCAR4 cells after 48 hrs; conditions: OVCAR-4, 48 h; method in brief: as §2
OVCAR-8 = assay: Anticancer activity against human OVCAR8 cells after 48 hrs; conditions: OVCAR-8, 48 h; method in brief: as §2
MOLT-4 = assay: Anticancer activity against human MOLT4 cells after 48 hrs; conditions: MOLT-4, 48 h; method in brief: as §2
NCI-H23 = assay: Anticancer activity against human NCI-H23 cells after 48 hrs; conditions: NCI-H23, 48 h; method in brief: as §2
UACC-62 = assay: Anticancer activity against human UACC62 cells after 48 hrs; conditions: UACC-62, 48 h
Method in brief: (§3)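 NCI ~60 human tumour cell line panel with a 48 h incubation. GI50 is the concentration giving a 50% fall in net growth, TGI gives total growth inhibition, and LC50 gives a net 50% loss of initial cells. An effect not reached or exceeded is reported as greater or less than the highest or lowest concentration tested.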

ACHN = assay: Anticancer activity against human ACHN cells after 48 hrs; method in brief: as §1
SNB-19 = assay: Anticancer activity against human SNB19 cells after 48 hrs; conditions: SNB-19, 48 h; method in brief: as §2
MDA-MB-435 = assay: Anticancer activity against human MDA-MB-435 cells after 48 hrs; conditions: MDA-MB-435, 48 h; method in brief: as §1
LOX IMVI = assay: Anticancer activity against human LOXIMVI cells after 48 hrs; method in brief: as §1
NCI-H460 = assay: Anticancer activity against human NCI-H460 cells after 48 hrs; conditions: NCI-H460, 48 h; method in brief: as §2
SF-539 = assay: Anticancer activity against human SF539 cells after 48 hrs; conditions: SF-539, 48 h; method in brief: as §2
K562 = assay: Anticancer activity against human K562 cells after 48 hrs; conditions: K562, 48 h; method in brief: as §1
NCI/ADR-RES = assay: Anticancer activity against human NCI/ADR-RES cells after 48 hrs; method in brief: as §2
SK-MEL-5 = assay: Anticancer activity against human SK-MEL-5 cells after 48 hrs; conditions: SK-MEL-5, 48 h; method in brief: as §2
SW-620 = assay: Anticancer activity against human SW620 cells after 48 hrs; conditions: SW-620, 48 h; method in brief: as §2
[1] = Anticancer activity against human Hs 578T cells after 48 hrs; method in brief: as §1
HCC 2998 = assay: Anticancer activity against human HCC2998 cells after 48 hrs; conditions: HCC 2998, 48 h; method in brief: as §1
NCI-H322M = assay: Anticancer activity against human NCI-H322M cells after 48 hrs; method in brief: as §2
T47D = assay: Anticancer activity against human T47D cells after 48 hrs; method in brief: as §3
COLO 205 = assay: Anticancer activity against human COLO205 cells after 48 hrs; conditions: COLO 205, 48 h; method in brief: as §1
786-0 = assay: Anticancer activity against human 786-0 cells after 48 hrs; conditions: 786-0, 48 h; method in brief: as §1
Malme-3M = assay: Anticancer activity against human MALME-3M cells after 48 hrs; method in brief: as §1
PC-3 = assay: Anticancer activity against human PC3 cells after 48 hrs; conditions: PC-3, 48 h; method in brief: as §2
HOP-62 = assay: Anticancer activity against human HOP62 cells after 48 hrs; conditions: HOP-62, 48 h; method in brief: as §1
UO-31 = assay: Anticancer activity against human UO31 cells after 48 hrs; conditions: UO-31, 48 h; method in brief: as §3
RXF 393 = assay: Anticancer activity against human RXF393 cells after 48 hrs; conditions: RXF 393, 48 h; method in brief: as §2
SNB-75 = assay: Anticancer activity against human SNB75 cells after 48 hrs; conditions: SNB-75, 48 h; method in brief: as §2
[2] = read-out: LC50 (the source's name)

Question: Which results are given for `Cc1cc(O)c(C2=NN(c3ccc(S(N)(=O)=O)cc3)C(/C=C/c3ccccc3)C2)cc1Cl` (stereo unspecified)?
Answer: GI50 (A498): 14.9 µM; TGI (A498): 42.4 µM; CC50 (A498; [2]): > 100 µM; GI50 (DU-145): 14.1 µM; LC50 (concentration causing net 50% loss of initial cells) (DU-145): > 100 µM; TGI (DU-145): 38.6 µM; GI50 (SF-295): 2.36 µM; LC50 (concentration giving net 50% loss of initial cells) (SF-295): 37.3 µM; TGI (SF-295): 11.9 µM; GI50 (HOP-92): 2.36 µM; TGI (HOP-92): 8.48 µM; CC50 (HOP-92; [2]): 34 µM; GI50 (RPMI-8226): 4.95 µM; LC50 (concentration for net 50% loss of initial cells) (RPMI-8226): 0.575 µM; TGI (RPMI-8226): 20.6 µM; GI50 (OVCAR-4): 3.74 µM; LC50 (OVCAR-4): 48.6 µM; TGI (OVCAR-4): 18.9 µM; GI50 (OVCAR-8): 3.03 µM; TGI (OVCAR-8): 20.2 µM; CC50 (OVCAR-8; [2]): 91.7 µM; GI50 (MOLT-4): 17.7 µM; LC50 (MOLT-4): > 100 µM; TGI (MOLT-4): 73.7 µM; GI50 (NCI-H23): 1.68 µM; LC50 (concentration killing 50% of initial cells) (NCI-H23): 35.4 µM; TGI (NCI-H23): 12.5 µM; GI50 (UACC-62): 2.89 µM; LC50 (UACC-62): 34 µM; TGI (UACC-62): 11.4 µM; GI50 (ACHN): 5.27 µM; TGI (ACHN): 21.9 µM; CC50 (ACHN; [2]): 67.2 µM; GI50 (SNB-19): 7.84 µM; TGI (SNB-19): 19.9 µM; CC50 (SNB-19; [2]): 44.7 µM; GI50 (MDA-MB-435): 8.87 µM; TGI (MDA-MB-435): 24 µM; CC50 (MDA-MB-435; [2]): 59.5 µM; GI50 (LOX IMVI): 3.94 µM; TGI (LOX IMVI): 16.2 µM; CC50 (LOX IMVI; [2]): 40.3 µM; GI50 (NCI-H460): 4.03 µM; LC50 (50% lethal concentration) (NCI-H460): 41.3 µM; TGI (NCI-H460): 17 µM; GI50 (SF-539): 2.98 µM; LC50 (concentration causing net 50% loss of initial cells) (SF-539): 37.5 µM; TGI (SF-539): 14 µM; GI50 (K562): 11.6 µM; LC50 (concentration killing 50% of initial cells) (K562): > 100 µM; TGI (K562): 87.5 µM; GI50 (NCI/ADR-RES): 9.26 µM; TGI (NCI/ADR-RES): 22.7 µM; CC50 (NCI/ADR-RES; [2]): 53 µM; GI50 (SK-MEL-5): 4.23 µM; LC50 (SK-MEL-5): 40.5 µM; TGI (SK-MEL-5): 16.4 µM; GI50 (SW-620): 11.7 µM; TGI (SW-620): 31.3 µM; CC50 (SW-620; [2]): 84 µM; GI50 [1]: 12.3 µM; TGI [1]: 49.7 µM; CC50 [1, 2]: > 100 µM; GI50 (HCC 2998): 9.89 µM; LC50 (net 50% loss of initial cells) (HCC 2998): 92.5 µM; TGI (HCC 2998): 30.3 µM; GI50 (NCI-H322M): 5.73 µM; LC50 (net 50% loss of initial cells) (NCI-H322M): > 100 µM; TGI (NCI-H322M): 27.5 µM; GI50 (T47D): 3.38 µM; TGI (T47D): 14.7 µM; CC50 (T47D; [2]): 44.5 µM; GI50 (COLO 205): 10.4 µM; LC50 (concentration giving net 50% loss of initial cells) (COLO 205): 47 µM; TGI (COLO 205): 22.1 µM; GI50 (786-0): 4.09 µM; TGI (786-0): 12.5 µM; CC50 (786-0; [2]): 35.3 µM; GI50 (Malme-3M): 3.01 µM; TGI (Malme-3M): 17.4 µM; CC50 (Malme-3M; [2]): 51.9 µM; GI50 (PC-3): 3.15 µM; TGI (PC-3): 11.5 µM; CC50 (PC-3; [2]): 34 µM; GI50 (HOP-62): 3.94 µM; LC50 (concentration for 50% net loss of initial cells) (HOP-62): 37.5 µM; TGI (HOP-62): 14.1 µM; GI50 (UO-31): 15.2 µM; TGI (UO-31): 34.9 µM; CC50 (UO-31; [2]): 79.9 µM; GI50 (RXF 393): 6.69 µM; LC50 (RXF 393): 52.6 µM; TGI (RXF 393): 20.2 µM; GI50 (SNB-75): 3.39 µM; TGI (SNB-75): 16.1 µM; CC50 (SNB-75; [2]): 44.4 µM
